Published values from different studies.
Lines come from different studies, so protocols differ.

| SMILES | target or system | assay | system | conditions | quantity | value |
| --- | --- | --- | --- | --- | --- | --- |
| CC(C)[C@]12O[C@H]1[C@@H]1O[C@]13[C@]1(O[C@H]1C[C@H]1C4=C(CC[C@@]13C)C(=O)OC4)[C@@H]2O | – | – | SCID mouse, plasma | intravenous, 0.6 mg/kg | MRT | 28.8 min |
| CCOC(=O)c1c(NC(=O)CNC(C)C)sc2c1CCCCC2 | – | – | male mouse, plasma | intraperitoneal, 100 mg/kg, single dose | MRT(0-inf) | 247 min |
| c1ccc2c(c1)[I+]c1ccccc1-2 | HepG2 | cell growth or viability, ATP luminescence | – | 72 h | CC50 | 1.28 µM |
| CC(C)(C)[C@H](NC(=O)C(F)(F)F)C(=O)N1C[C@H]2[C@@H]([C@H]1C(=O)N[C@H](C#N)C[C@@H]1CCNC1=O)C2(C)C | Huh-7 | cell growth or viability | – | – | CC50 | > 100 µM |
| CC(C)CC(=O)OC[C@H]1O[C@@](C#N)(c2ccc3c(N)ncnn23)[C@H](O)[C@@H]1O | – | metabolic stability | human, plasma | 5 µM | half-life | 7.93 min |
| COc1ccc(NC(=O)N2CCCCN3[C@H](CN(C)C)[C@H](c4ccc(C#Cc5ccccc5)cc4)[C@@H]3C2)cc1 | HepG2 | cell growth or viability, ATP luminescence | – | 72 h | CC50 | 6.08 µM |
| CC[C@H](C)[C@H](NC(=O)[C@H](Cc1ccccc1)NC(=O)[C@H](CCC(=O)O)NC(=O)[C@H](CCCCN)NC(=O)[C@H](C)NC(=O)[C@H](C)NC(=O)[C@H](CCC(N)=O)NC(=O)CNC(=O)[C@H](CCC(=O)O)NC(=O)[C@H](CC(C)C)NC(=O)[C@H](Cc1ccc(O)cc1)NC(=O)[C@H](CO)NC(=O)[C@H](CO)NC(=O)[C@@H](NC(=O)[C@H](CC(=O)O)NC(=O)[C@H](CO)NC(=O)[C@@H](NC(=O)[C@H](Cc1ccccc1)NC(=O)[C@@H](NC(=O)CNC(=O)[C@H](CCC(=O)O)NC(=O)[C@H](C)NC(=O)N(N)Cc1c[nH]cn1)[C@@H](C)O)[C@@H](C)O)C(C)C)C(=O)N[C@@H](C)C(=O)N[C@@H](Cc1c[nH]c2ccccc12)C(=O)N[C@@H](CC(C)C)C(=O)N[C@H](C(=O)N[C@@H](CCCNC(=N)N)C(=O)NCC(=O)N[C@@H](CCCNC(=N)N)C(=O)NCC(=O)O)C(C)C | – | – | male CD-1 mouse, plasma | intravenous, 1 mg/kg, single dose | MRT | 8.4 min |
| CC(=O)c1c(C)c2cnc(Nc3ccc(C4CCN(CCS(C)(=O)=O)CC4)cn3)nc2n(C2CCCC2)c1=O | – | metabolic stability | human, liver microsomes | – | half-life | 28.6 min |
| CC(C)=CCC[C@](C)(O[C@@H]1O[C@H](CO)[C@@H](O)[C@H](O)[C@H]1O)[C@H]1CC[C@]2(C)[C@@H]1[C@H](O)C[C@@H]1[C@@]3(C)CC[C@H](O)C(C)(C)[C@@H]3CC[C@]12C | – | – | mouse, plasma | intravenous, 2 mg/kg | MRT | 510 min |
| N#C[C@@]1(n2ccc(N)nc2=O)O[C@H](CO)[C@@H](O)[C@H]1O | Huh-7 | cell growth or viability | – | – | CC50 | 99.5 µM |
| Cc1[nH]c(C)c(S(=O)(=O)Nc2ccc(S(F)(F)(F)(F)F)c(Cl)c2)c1C(=O)N1CCC(F)(F)C1 | – | metabolic stability | human, liver microsomes | – | half-life | 13 min |
